Screening results as filed in PubChem BioAssay.
Runt-CBFb FRET – blocks binding of human RUNX1 Runt domain to CBFb; inhibition, % at 20 µM; AID 1496; 0.46% of 220,000 active; Cerulean-Runt/Venus-CBFb FRET ratio 530/480, 1 h; Q01196+Q13951;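 active = inhibition over about 50% at 20 µM in the single-dose screen, limit read from the data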
Target sequence (Q01196 whole entry, looked up, the tested form may be a part): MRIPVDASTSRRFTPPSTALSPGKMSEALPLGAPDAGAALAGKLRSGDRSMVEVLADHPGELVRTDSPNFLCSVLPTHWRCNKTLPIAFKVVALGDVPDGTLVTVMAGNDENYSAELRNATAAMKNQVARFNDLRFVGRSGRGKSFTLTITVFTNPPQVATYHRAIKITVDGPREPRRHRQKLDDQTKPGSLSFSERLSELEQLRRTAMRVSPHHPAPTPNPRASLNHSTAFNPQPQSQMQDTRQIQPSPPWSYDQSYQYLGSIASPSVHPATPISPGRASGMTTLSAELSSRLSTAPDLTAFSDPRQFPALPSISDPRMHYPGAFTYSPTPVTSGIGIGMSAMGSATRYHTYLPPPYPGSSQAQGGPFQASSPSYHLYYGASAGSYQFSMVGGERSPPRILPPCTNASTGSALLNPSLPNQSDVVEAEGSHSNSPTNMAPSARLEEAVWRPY
Target sequence (Q13951 whole entry, looked up, the tested form may be a part): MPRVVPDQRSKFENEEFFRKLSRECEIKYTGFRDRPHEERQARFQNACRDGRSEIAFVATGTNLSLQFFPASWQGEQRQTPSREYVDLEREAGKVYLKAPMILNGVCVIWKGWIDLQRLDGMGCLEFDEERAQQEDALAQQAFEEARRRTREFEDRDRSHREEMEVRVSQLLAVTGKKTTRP
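Assay system: Cerulean-Runt domain fusion protein, energy donor; Signal: fluorescence energy transfer, 422 nm excitation, 530/480 nm emission; Timing: 1 h compound exposure, room temperature; Control set: unlabeled CBFb; Medium: Tris buffer pH 7.5 with salts and BSA; Compound: single test concentration of 20 µM, 1% DMSO final; Probe or stimulus: Venus-CBFb 100 nM.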
RanGTP-Imp inh – inhibitors of RanGTP-importin-beta interaction, primary screen, biochemical, FRET, CFP-Ran, YFP-importin-beta, homogeneous; cell-free CFP-Ran/YFP-importin-beta FRET ratio; inhibition, % (test concentration not listed); 1.1% of 300,000 active;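 active = more than half of the replicate wells show a fall in the fluorescence ratio signal beyond about 16%, limit read from the data, passing the limit was not always enough; inconclusive = exactly half of the replicate wells pass the set limit; inactive = fewer than half of replicates pass the limit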
Rce1 inh – inhibitors of yeast Ras-converting enzyme | Q03530 | yeast membranes, quenched prenylated peptide cleavage fluorescence | calls only | 0.27% of 290,000 active;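 active = fall in fluorescence gain of 50% or more versus controls, with final raw signal at or below 3038400; inconclusive = same 50% fall but final raw signal above 3038400; inactive = fall in fluorescence gain under 50%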
Runt-SMMHC FRET – blocks binding of human RUNX1 Runt domain to CBFb-SMMHC. Cerulean-Runt/Venus-CBFb-SMMHC FRET ratio 530/480, 1 h. 0.74% of 220,000 active. AID 1434. inhibition, % at 20 µM. Q01196+Q13951;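 active = mean inhibition across duplicate retests at 20 µM reaching about 50%, limit read from the data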;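 also: inhibitors lower the FRET ratio by blocking Runt binding to CBFb-SMMHC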
Platelet DG rel – platelet dense granule release activity | inhibition, %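 (compounds screened at 7.5 µM in platelet-rich plasma)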 | 0.22% of 300,000 active | AID 1663 | human platelet-rich plasma, SFLLRN dense granule ATP release, luminescence;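 active = mean replicate score, as percent of positive control, at or above 50; inconclusive = mean below 50 but at least one replicate at or above 50; inactive = mean and every replicate below 50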
YIC counter – counter-screen for RanGTP-importin-beta inhibitors: YIC FRET probe; shares compounds with RanGTP-Imp inh; Purified YIC probe, intramolecular FRET ratio YFP/CFP; IC50, µM; 40% of 1,000 active; AID 435026;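 active = fitted half-maximal inhibitory concentration no more than tenfold above the top dose tested; inconclusive = flat fit with 30 to 70% activity, or poor fit; inactive = half-maximal concentration beyond tenfold above the top dose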
Hits are given with their value; – = inactive; ? = inconclusive; · = no result given; ! = not active in a repeat. Hits are enriched below; roughly 1.8% of the tested compounds scored in any of these assays.

SMILES	Runt-CBFb FRET	RanGTP-Imp inh	Rce1 inh	Runt-SMMHC FRET	Platelet DG rel	YIC counter
Cc1ccc(NC(=O)CSc2nc3ccccc3c(=O)n2CC2CCCO2)cc1 (stereo not given)	·	–	–	·	–	·
N=c1c(S(=O)(=O)c2ccc(Cl)cc2)cc2c(=O)n3ccccc3nc2n1Cc1cccnc1	·	33	–	·	–	?
CC(OC(=O)c1cccc(-n2cnnn2)c1)C(=O)c1ccccc1 (stereo not given)	·	–	–	·	–	·
COc1ccccc1NC(=O)CN1CCN(CC(=O)Nc2ccc(C)c(F)c2)CC1	·	27	–	·	–	–
C=CCn1c(SCC(=O)Nc2sccc2C(N)=O)nc2ccccc2c1=O	–	19	–	–	–	–
Cn1c2ccccc2c(=O)c2ccc(F)cc21	·	35	–	·	–	15
Cc1nc2ccccc2n1CC(=O)N1CC(=O)Nc2ccccc21	–	18	–	–	–	–
CCC(=O)c1ccc(OCC(O)CN2CCN(C(c3ccccc3)c3ccccc3)CC2)cc1 (stereo not given)	–	–	–	–	–	·
COCCOC(=O)C1=C(C)NC(=O)NC1c1cccc2ccccc12 (stereo not given)	·	22	–	·	–	–
COC(=O)[C@@H]1[C@H]2C[C@H]3c4[nH]c5ccccc5c4CCN3C[C@@H]2CC[C@@H]1O	·	26!	–	·	–	–
Cc1cccc(/C=N/c2sc3c(c2C#N)CCN(Cc2ccccc2)C3)c1O	–	36	–	126	–	–
O=C(NCCCn1ccnc1)c1ccc(Br)s1	·	–	–	·	–	·
COc1ccc2c(c1)C(c1ccc(C)o1)=NNC(c1cccnc1)=N2	–	21	–	–	–	–
CCCSc1nc2sc3c(c2c(=O)[nH]1)CCN(Cc1ccccc1)C3	–	–	–	–	–	·
O=C(Nc1ccccc1N1CCCC1)C1CCN(S(=O)(=O)c2ccc(F)cc2)CC1	·	–	–	·	–	·
O=C(O)c1ccccc1P(=O)(c1ccccc1)c1ccccc1	–	16	–	–	–	–
CCOC(=O)c1c(NC(=O)Nc2ccc(F)cc2)sc2c1CCN(C)C2	–	20	–	–	–	–
NS(=O)(=O)c1cccc(NC(=O)CCSc2ccc(Cl)cc2)c1	–	19	–	–	–	–
Cc1ccc(-c2nc3cccnc3s2)cc1NS(=O)(=O)c1cccs1	–	–	–	–	–	·
Cc1ccc(S(=O)(=O)c2c(N)n(CCCO)c3nc4ccccc4nc23)cc1	–	–	–	–	–	·
Cn1c(=O)[nH]c(=O)c2c1nc(SCCN1CCCCC1)n2Cc1ccccc1	–	–	–	–	–	·
Cc1c(O)c(CN2CCCCC2)cc2c3c(c(=O)oc12)CCC3	90	37	–	58	–	14
CCOC(=O)c1c(NC(=O)Cc2ccccc2)sc2c1CCN(CC)C2	·	55	–	·	–	–
N#Cc1cc2cc3c(cc2nc1N1CCOCC1)OCO3	97	39	–	109	·	9
Cn1c(SCc2cccc([N+](=O)[O-])c2)nc2c(c1=O)SCC2	–	16	–	–	–	–
SMILES	Runt-CBFb FRET	RanGTP-Imp inh	Rce1 inh	Runt-SMMHC FRET	Platelet DG rel	YIC counter
CCOC(=O)Cn1c2ccccc2c2nc3ccccc3nc21	–	–	–	–	–	·
CN(CC(=O)O)c1ccc(C(F)(F)F)cc1[N+](=O)[O-]	–	–	–	–	–	·
Cc1noc(C)c1NC(=O)N(C)C[C@@H]1Oc2ccc(N(C)C)cc2CC(=O)N([C@H](C)CO)C[C@H]1C	·	·	·	·	·	–
COCCCNC(=O)/C(C#N)=C/c1c(N2CCN(c3ccccc3)CC2)nc2ccccn2c1=O	·	26	–	·	–	29
Cn1c(N/N=C/c2cc3ccccc3nc2Cl)nc2ccccc21	–	17	–	–	60	–
O=C(/C=C/c1ccc[nH]1)c1ccc(F)cc1	–	28	–	–	–	25
COc1ccc2c(c1)NC(c1cc(Cl)cc(Cl)c1O)c1cccn1-2 (stereo not given)	–	·	·	–	·	·
COc1cccc(NC(=O)Nc2ccc3c(c2)N(C)C(=O)CS3)c1	–	20	–	–	–	–
Cn1c(=O)cc(N2CCCCC2)[nH]c1=O	–	19	–	–	–	–
CCOc1ccc2nc(SCC(=O)N3c4ccccc4Sc4ccccc43)c(C#N)cc2c1	–	?	–	–	–	·
Cc1nc2nc(CCNS(=O)(=O)c3ccc(Cl)cc3)cn2nc1C	·	18	–	·	–	32
COc1ccc(C(=O)/C=C(\C)NCc2ccc3c(c2)OCO3)cc1	–	24	–	–	–	–
COC(=O)c1cccnc1NC(=S)NNC(=O)c1ccccc1	–	27	–	–	–	–
CCOC(=O)c1sc(NC(=O)Nc2ccc(F)cc2)nc1C	–	18	–	–	–	–
c1ccc2c(c1)nc(N1CCOCC1)c1nnnn12	–	?	–	–	–	·
COc1ccccc1C(=O)c1cc2ccc(O)cc2oc1=O	114	55	–	127	–	7.1
O=C(Nc1ccccc1F)C1CCCN(S(=O)(=O)c2ccccc2)C1 (stereo not given)	–	–	–	–	–	·
CC(NC(=O)/C(C#N)=C/c1ccc(N2CCOCC2)cc1)c1ccccc1 (stereo not given)	·	31	·	·	–	11
Cc1cc(Cl)ccc1C(=O)C1CCCN(C(=O)c2n[nH]c3c2CCCC3)C1 (stereo not given)	–	21	–	–	–	–
CC(C)CC(=O)Nc1c(C(=O)N2CCN(Cc3ccccc3)CC2)oc2ccccc12	·	–	–	·	–	·
Oc1ccc(/C=N/Nc2cc(N3CCOCC3)nc(N3CCOCC3)n2)cc1	·	22	–	·	–	–
COc1ccc(CC(=O)N2CCN(C(=O)Cc3ccc(OC)cc3)CC2)cc1	–	–	–	–	–	·
CN1CCc2c(sc(NC(=O)c3ccc4ccccc4c3)c2C(N)=O)C1	·	·	–	·	–	·
COC(=O)c1c(NC(=O)C2CC2)sc2c1CCCC2	–	–	–	–	–	·
CCOC(=O)c1c(NC(=O)CN2C(=O)NC3(CCCCC3C)C2=O)sc(C)c1CC (stereo not given)	·	–	–	·	–	·
SMILES	Runt-CBFb FRET	RanGTP-Imp inh	Rce1 inh	Runt-SMMHC FRET	Platelet DG rel	YIC counter
Cc1ccc(NC(=S)N2CCN(c3ccccc3F)CC2)c(C)c1	·	?	–	·	–	·
Clc1ccc(-c2nc3ccccn3c2CN2CCOCC2)cc1	–	–	–	–	–	·
O=C(O)COc1ccc(F)cc1Br	–	25	–	–	–	–
C=CCn1c(O)c(N=NC(=S)Nc2ccccc2F)c2cc(S(=O)(=O)N3CCOCC3)ccc21	–	18	–	–	–	–
CCOC(=O)C1(Cc2ccc(OC)cc2)CCN(C(=O)c2csc(C)n2)CC1	–	–	–	–	–	·
CCOC(=O)c1c(NC(=O)C2CCCCC2)sc2c1CCN(C(C)C)C2	·	40	–	·	–	–
COc1cc(NS(=O)(=O)c2ccc(N/C=C\C(=O)c3ccc(C)cc3)cc2)nc(OC)n1	·	?	–	·	–	·
CCN(C(=O)CSc1nnc(-c2c[nH]c3ccccc23)o1)C1CCS(=O)(=O)C1 (stereo not given)	·	–	–	–	–	·
Clc1ccc(-c2cn3cc(Cl)ccc3n2)cc1	·	–	–	·	–	·
Cn1c(N)c(C(=O)COC(=O)C2CC(=O)N(Cc3ccccc3)C2)c(=O)n(C)c1=O (stereo not given)	–	–	–	–	–	·
